Measured values from different studies.
Lines come from different studies, so protocols differ.
Target: Phosphatidylinositol 4,5-bisphosphate 3-kinase catalytic subunit delta isoform (PIK3CD, Homo sapiens, UniProt O00329)
One construct used (O00329 1-1044): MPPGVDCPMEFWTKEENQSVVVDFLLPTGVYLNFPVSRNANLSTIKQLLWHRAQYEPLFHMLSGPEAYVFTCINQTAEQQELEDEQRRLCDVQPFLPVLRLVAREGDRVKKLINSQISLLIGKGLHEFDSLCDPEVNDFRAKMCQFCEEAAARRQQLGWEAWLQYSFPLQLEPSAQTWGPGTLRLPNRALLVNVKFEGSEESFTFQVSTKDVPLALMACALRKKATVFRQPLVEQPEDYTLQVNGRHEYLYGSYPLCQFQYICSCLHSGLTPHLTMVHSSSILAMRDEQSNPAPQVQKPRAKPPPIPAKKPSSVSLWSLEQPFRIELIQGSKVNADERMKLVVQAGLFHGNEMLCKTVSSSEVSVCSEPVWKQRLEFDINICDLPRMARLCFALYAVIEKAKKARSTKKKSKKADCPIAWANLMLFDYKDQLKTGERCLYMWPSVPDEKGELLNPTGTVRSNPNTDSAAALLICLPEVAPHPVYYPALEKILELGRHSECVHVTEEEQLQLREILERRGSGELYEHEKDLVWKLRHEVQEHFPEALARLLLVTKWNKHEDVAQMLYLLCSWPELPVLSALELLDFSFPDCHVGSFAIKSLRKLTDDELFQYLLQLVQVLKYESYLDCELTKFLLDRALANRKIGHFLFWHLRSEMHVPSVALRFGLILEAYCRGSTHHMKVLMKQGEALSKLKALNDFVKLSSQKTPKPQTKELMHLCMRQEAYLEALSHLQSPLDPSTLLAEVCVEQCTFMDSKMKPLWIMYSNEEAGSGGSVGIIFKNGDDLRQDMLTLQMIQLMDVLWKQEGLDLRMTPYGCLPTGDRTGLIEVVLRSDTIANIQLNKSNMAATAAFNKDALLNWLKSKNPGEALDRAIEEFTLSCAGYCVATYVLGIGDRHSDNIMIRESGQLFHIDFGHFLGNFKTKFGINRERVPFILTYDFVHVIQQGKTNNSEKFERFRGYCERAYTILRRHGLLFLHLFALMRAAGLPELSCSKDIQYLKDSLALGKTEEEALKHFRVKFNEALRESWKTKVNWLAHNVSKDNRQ

| Structure (SMILES) | assay | setting | remaining binding |
| --- | --- | --- | --- |
| COc1ccc2c(c1)O[C@@H](c1ccc(OC)c(OC)c1)C[C@H]2NC(=O)C1(c2ccc3c(c2)OC(F)(F)O3)CC1 | cell-free assay, competition with immobilised ligand | 1 µM | 97% |
| CN(C)c1ncc(F)c(-c2cnn3ncccc23)n1 | binding | 1 µM | 98% |
| O=C(NCCCN1CCOCC1)c1ccc(Nc2ncc(Cl)c(-c3ccc(Cl)s3)n2)cc1 | binding, competition with immobilised ligand | 1 µM | 100% |
| N[C@@H]1CCN(c2nccc(-c3cnn4ncccc34)n2)C1 | binding | 1 µM | 100% |
| CN(c1ccnc(CNc2nc(Nc3ccc4c(c3)CC(=O)N4)ncc2C(F)(F)F)n1)S(C)(=O)=O | cell-free assay, competition with immobilised ligand | 1 µM | 77% |
| CN(c1nccc(-c2cnn3ncccc23)n1)C1CC1 | binding | 1 µM | 100% |
| CCc1ccccc1C(=O)Nc1n[nH]c2c(C)c(F)c(C3C(C#N)=C(C)N(C)C(C)=C3C#N)cc12 | cell-free assay, competition with immobilised ligand | 1 µM | 90% |
| O=C(c1ccc(Nc2nccc(-c3cc4ccccc4s3)n2)cc1)N1CCC(N2CCCC2)CC1 | binding, competition with immobilised ligand | 1 µM | 41% |
| Cc1cc(-n2nc(Cc3cc(F)cc(C(F)(F)F)c3)nc2C)ccc1C(N)=O | cell-free assay, competition with immobilised ligand | 1 µM | 52% |
| O=C(NCC1CCOCC1)c1n[nH]cc1NC(=O)c1c(F)cccc1F | binding, competition with immobilised ligand | 1 µM | 87% |
| C[C@@H]1CCN(c2nccc(-c3cnn4ncccc34)n2)C1 | binding | 1 µM | 100% |
| c1cncc(-c2cccc(Nc3nccc(NC4CCCCC4)n3)c2)c1 | binding, competition with immobilised ligand | 10 µM | 88% |
| C[C@@H](c1ccc(-n2cnc3c(N)ncnc32)cc1)N1CCc2nn(C)c(Cc3ccccc3)c2C1=O | binding, competition with immobilised ligand | 0.1 µM | 61% |
| Nc1ncc2c(n1)-c1c([nH]c3ccc(C#CC4CC4)cc13)CCCC2 | binding, competition with immobilised ligand | 1 µM | 70% |
| C[C@H](NC(=O)c1cnc2n1[C@](C)(Cc1ccc(C#N)cc1)C(=O)N2c1cc(Cl)c(F)c(Cl)c1)C(=O)NC1(c2ccccn2)CC1 | cell-free assay, competition with immobilised ligand | 1 µM | 95% |
| CN(C)c1nccc(-c2cnc3ncccn23)n1 | binding | 1 µM | 50% |
| O=C(c1ccc(Nc2ncc(Cl)c(-c3cc4ccccc4s3)n2)cc1)N1CCC(N2CCCC2)CC1 | binding, competition with immobilised ligand | 1 µM | 71% |
| COc1cnc(Nc2cccc(S(N)(=O)=O)c2)nc1N1CCN(c2ccccc2)CC1 | binding, competition with immobilised ligand | 1 µM | 81% |
| CN(C)c1nccc(-c2cnn3ncccc23)n1 | binding | 1 µM | 85% |
| Cc1cc(NC(=O)c2cccc(S(F)(F)(F)(F)F)c2)cc(-n2ccn3nc(-c4cccnc4)cc23)c1 | cell-free assay, competition with immobilised ligand | 1 µM | 100% |
| CNC(=O)[C@@H]1CC[C@@H](n2c(-c3ccc4cnccc4c3)nc3ccc(C(=O)NCc4cccc(C(N)=O)c4)cc32)C1 | binding, competition with immobilised ligand | 1 µM | 100% |
